From PMC4216218 (Journal of Medicinal Chemistry, 2014)
Values joined by “and” are separate entries in the source; they are usually repeats but may differ in a detail not shown here. Equal entries are not always repeated.

Key:
factor XI (zymogen) = factor XI (zymogen) (Homo sapiens, UniProt P03951); type: binding; conditions: intrinsic tryptophan fluorescence, pH 7.4, 37 °C
In short: (§1)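 Human plasma factor XI or factor XIa (105 nM) was titrated at 37 °C with aliquots of 200–250 μM aqueous ligand in 50 mM Tris-HCl pH 7.4, 150 mM NaCl, 0.1% PEG8000. Intrinsic tryptophan fluorescence (λEX 280 nm) was followed. ΔF/F0 versus ligand concentration was fitted to a quadratic binding equation for KD and ΔFMAX.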

DEGR-FXIa = DEGR-FXIa (Homo sapiens, UniProt P03951); assay: Salt dependence of affinity of DEGR-FXIa; type: binding
In short: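 DEGR-factor XIa (250 nM) was titrated with ligand solutions at 37 °C in 50 mM Tris-HCl pH 7.4, 0.1% PEG8000, at 25, 50, 100 or 150 mM NaCl. Dansyl fluorescence was read at 547 nm (excitation 345 nm), and a quadratic fit gave KD,obs. […] At least two experiments were run.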

human factor XIa = human factor XIa (Homo sapiens, UniProt P03951); assay: Fluorescence-based binding affinity, intrinsic tryptophan fluorescence; conditions: pH 7.4, 37 °C
In short: as §1

DEGR-factor XIa = DEGR-factor XIa (Homo sapiens, UniProt P03951); assay: Fluorescence-based binding affinity, dansyl fluorescence; conditions: saturating ligand, λEX 345 nm
DEGR-factor XIa, sequence (P03951 19-387 limits assumed): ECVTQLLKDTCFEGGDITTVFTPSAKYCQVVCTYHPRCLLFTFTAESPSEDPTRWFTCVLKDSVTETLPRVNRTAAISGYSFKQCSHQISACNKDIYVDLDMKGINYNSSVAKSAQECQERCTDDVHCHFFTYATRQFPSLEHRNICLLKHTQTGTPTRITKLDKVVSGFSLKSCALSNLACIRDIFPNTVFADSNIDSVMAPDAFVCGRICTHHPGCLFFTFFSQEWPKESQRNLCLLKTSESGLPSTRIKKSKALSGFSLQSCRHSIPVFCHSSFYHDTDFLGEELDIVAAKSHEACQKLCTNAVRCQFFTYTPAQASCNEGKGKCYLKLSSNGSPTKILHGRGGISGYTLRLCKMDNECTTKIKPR
DEGR-factor XIa, sequence (P03951 388-625 limits assumed): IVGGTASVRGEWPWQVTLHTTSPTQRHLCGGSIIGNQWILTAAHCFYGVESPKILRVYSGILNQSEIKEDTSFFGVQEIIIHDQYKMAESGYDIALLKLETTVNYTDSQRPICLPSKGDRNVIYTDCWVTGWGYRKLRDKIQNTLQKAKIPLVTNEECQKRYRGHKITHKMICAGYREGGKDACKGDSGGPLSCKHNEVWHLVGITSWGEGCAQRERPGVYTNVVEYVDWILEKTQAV

DEGR-FXIa, sequence (P03951 19-387 limits assumed): as the sequence (P03951 19-387 limits assumed) above
DEGR-FXIa, sequence (P03951 388-625 limits assumed): as the sequence (P03951 388-625 limits assumed) above
human factor XIa, sequence (P03951 19-387 limits assumed): as the sequence (P03951 19-387 limits assumed) above
human factor XIa, sequence (P03951 388-625 limits assumed): as the sequence (P03951 388-625 limits assumed) above
factor XI (zymogen), sequence (P03951 19-625): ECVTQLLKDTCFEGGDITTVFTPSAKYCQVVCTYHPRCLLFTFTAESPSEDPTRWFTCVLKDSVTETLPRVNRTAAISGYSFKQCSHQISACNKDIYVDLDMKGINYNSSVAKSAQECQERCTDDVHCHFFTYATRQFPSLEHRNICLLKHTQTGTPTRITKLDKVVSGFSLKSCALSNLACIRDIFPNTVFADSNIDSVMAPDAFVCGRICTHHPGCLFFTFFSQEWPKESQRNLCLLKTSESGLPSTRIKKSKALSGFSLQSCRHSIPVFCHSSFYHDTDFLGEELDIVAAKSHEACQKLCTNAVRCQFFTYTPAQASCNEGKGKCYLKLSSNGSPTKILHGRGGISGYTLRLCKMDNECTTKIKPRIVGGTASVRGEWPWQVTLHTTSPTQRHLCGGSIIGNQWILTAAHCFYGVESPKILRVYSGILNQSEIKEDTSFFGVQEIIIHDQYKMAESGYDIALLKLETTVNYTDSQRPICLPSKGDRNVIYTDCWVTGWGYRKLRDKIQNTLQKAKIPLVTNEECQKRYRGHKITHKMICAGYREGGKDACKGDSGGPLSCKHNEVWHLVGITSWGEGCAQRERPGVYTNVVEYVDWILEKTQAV

heparin octasaccharide [H8]
Kd (factor XI (zymogen)): 1800 ± 400 nM | Z (number of ion-pairs formed) (DEGR-FXIa; pH 7.4, 37 °C): 0.64 ± 0.04 | intercept of log KD,obs versus log[Na] (DEGR-FXIa; pH 7.4, 37 °C): –5.00 ± 0.04 | slope of log KD,obs versus log[Na] (DEGR-FXIa; pH 7.4, 37 °C): 0.52 ± 0.03 | ΔG0NI (binding energy due to nonionic forces) (DEGR-FXIa; pH 7.4, 37 °C): 7.08 kcal/mol and 7.1 ± 0.02 kcal/mol | ΔG0NI (nonionic binding energy contribution to the total) (DEGR-FXIa; pH 7.4, 37 °C): 90.5% | ΔG0I (binding energy due to ionic forces) (DEGR-FXIa; pH 7.4, I 0.15): 0.75 kcal/mol | Kd (DEGR-FXIa; read-out: KD,NI (nonionic affinity), dissociation constant at [Na+] = 1 M): 10100 ± 400 nM | Kd (human factor XIa): 900 ± 200 nM | ΔFMAX (human factor XIa): –68 ± 2% | blue-shift of emission wavelength of DEGR-FXIa (DEGR-factor XIa): ~3 nm
